The source made the active and inactive calls. No cut-off for these calls is given here.
Experiments:
[1] = biological target: Mitogen-activated protein kinase 10 (Homo sapiens) (UniProt P53779); assay: Inhibition of wild-type human partial length JNK3 (V28 to Q422 residues) expressed in mammalian expression system at 1 uM by Kinomescan method
Procedure, shortened: (§1)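 Binding-competition screen on the KINOMEscan platform, run by the provider, with the test compound at 1 μM. Readout is percent of control: (test signal − positive control signal)/(negative control signal − positive control signal) × 100. The DMSO negative control is set as 100% Ctrl and a control compound as 0% Ctrl. Lower values mean stronger hits.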

[2] = system: Mast/stem cell growth factor receptor Kit (Homo sapiens), P10721 [V559D,T670I]; assay: Inhibition of human partial length KIT V559D/T670I double mutant (Y545 to D952 residues) expressed in bacterial expression system at 1 uM by Kinomescan method
Procedure, shortened: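 KINOMEscan competition binding panel (98 kinases) run by the provider, compound screened once at 1 μM. Read-out is percent of control: [(test signal − positive control signal)/(negative control signal − positive control signal)] × 100. DMSO negative control sets 100% Ctrl and a control compound sets 0% Ctrl; lower values mean stronger hits.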

Mus musculus [3] = assay: Antiinflammatory activity in LPS-induced C57BL/6 mouse model of acute lung injury assessed as reduction in IL12 mRNA level at 10 mg/kg, iv pretreated for 15 mins followed by LPS stimulation and measured after 6 hrs by SYBR green staining-based qRT-PCR analysis; assay type: functional, organism-based
Procedure, shortened: (§2)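 Total lung RNA extracted, with DNase I removal of residual DNA. Quantitative PCR with mouse gene primers; each gene normalized to β-actin. C57BL/6 mice given compound iv 15 min before intraperitoneal LPS (20 mg/kg) and killed at 6 h.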

[4] = biological target: Dual specificity mitogen-activated protein kinase kinase 2 (Homo sapiens) (UniProt P36507); assay: Inhibition of wild-type human full length MEK2 (M1 to V400 residues) expressed in mammalian expression system at 1 uM by Kinomescan method
Procedure, shortened: (§3)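 KINOMEscan competition binding screen at 1 μM compound. Results reported as % of control = (test − positive control)/(DMSO negative control − positive control) × 100, where lower values mean stronger hits.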

[5] = biological target: Tyrosine-protein kinase BTK (Homo sapiens) (UniProt Q06187); assay: Inhibition of wild-type human full length BTK (M1 to S659 residues) expressed in mammalian expression system at 1 uM by Kinomescan method; procedure, shortened: as §3
[6] = biological target: Proto-oncogene tyrosine-protein kinase receptor Ret (Homo sapiens) (UniProt P07949); assay: Inhibition of wild-type human partial length RET (E713 to D1014 residues) expressed in bacterial expression system at 1 uM by Kinomescan method; procedure, shortened: as §1
Mus musculus [7] = assay: Antiinflammatory activity in LPS-induced C57BL/6 mouse model of acute lung injury assessed as reduction in COX2 mRNA level at 10 mg/kg, iv pretreated for 15 mins followed by LPS stimulation and measured after 6 hrs by SYBR green staining-based qRT-PCR analysis; assay type: functional, organism-based; procedure, shortened: as §2
[8] = biological target: Aurora kinase A (Homo sapiens) (UniProt O14965); assay: Inhibition of wild-type human partial length AURKA (E122 to K401 residues) expressed in mammalian expression system at 1 uM by Kinomescan method; procedure, shortened: as §1
[9] = biological target: Dual specificity mitogen-activated protein kinase kinase 1 (Homo sapiens) (UniProt Q02750); assay: Inhibition of wild-type human full length MEK1 (M1 to V393 residues) expressed in mammalian expression system at 1 uM by Kinomescan method; procedure, shortened: as §3
Mus musculus [10] = assay: Antiinflammatory activity in LPS-induced C57BL/6 mouse model of acute lung injury assessed as reduction in lung injury score at 5 to 10 mg/kg, iv pretreated for 15 mins followed by LPS stimulation and measured after 6 hrs; assay type: functional, organism-based
Procedure, shortened: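 Male C57BL/6 mice (18−22 g; n=8 per group). Compound in 0.1% CMC-Na given by tail vein injection 15 min before intraperitoneal LPS (20 mg/kg); controls received saline. Mice were sacrificed 6 h after LPS, and serum and lung tissue were collected.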

[11] = system: Tyrosine-protein kinase ABL1 (Homo sapiens), P00519 [T315I]; assay: Inhibition of human phosphorylated ABL1 T315I mutant (S229 to K512 residues) expressed in mammalian expression system at 1 uM by Kinomescan method; procedure, shortened: as §3
Toll-like receptor 4 = Toll-like receptor 4 (Homo sapiens, UniProt O00206); assay: Inhibition of HA-tagged/FLAG-tagged TLR4 (unknown origin) homodimerization expressed in HEK293T cells by co-immunoprecipitation method; assay type: cell-based
Procedure, shortened: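 HEK293T cells co-transfected with HA- and Flag-tagged TLR4 plasmids. Compound at various concentrations or vehicle added 6 h after transfection. Lysates immunoprecipitated with protein A/G agarose and detected by immunoblot with anti-HA and anti-Flag antibodies.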

[12] = biological target: Receptor-type tyrosine-protein kinase FLT3 (Homo sapiens) (UniProt P36888); assay: Inhibition of wild-type human partial length FLT3 (V592 to Y969 residues) expressed in bacterial expression system at 1 uM by Kinomescan method; procedure, shortened: as §1
[13] = biological target: Inhibitor of nuclear factor kappa-B kinase subunit beta (Homo sapiens) (UniProt O14920); assay: Inhibition of wild-type human full length IKK-beta (M1 to S756 residues) expressed in mammalian expression system at 1 uM by Kinomescan method; procedure, shortened: as §3
[14] = biological target: Phosphatidylinositol 4,5-bisphosphate 3-kinase catalytic subunit alpha isoform (Homo sapiens) (UniProt P42336); assay: Inhibition of wild-type human partial length PIK3CA (R108 to N1068 residues) expressed in mammalian expression system at 1 uM by Kinomescan method; procedure, shortened: as §1
[15] = biological target: Serine/threonine-protein kinase DCLK1 (Homo sapiens) (UniProt O15075); assay: Inhibition of wild-type human partial length DCAMKL1 (L270 to A662 residues) expressed in mammalian expression system at 1 uM by Kinomescan method; procedure, shortened: as §1
Peritoneal macrophage = assay: Cytotoxicity against ICR mouse peritoneal macrophages assessed as reduction in cell viability at 10 uM measured after 24 hrs by MTT assay; assay type: cell-based
Procedure, shortened: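 Peritoneal macrophages from ICR mice, 2.0×10^4 cells/well in DMEM with 10% FBS. Cells exposed to compound for 24 h, then MTT (5 mg/ml in 0.9% NaCl) added for 4 h at 37 °C in 5% CO2. Absorbance read at 490 nm; final DMSO 0.1%.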

[16] = biological target: Activin receptor type-1B (Homo sapiens) (UniProt P36896); assay: Inhibition of wild-type human ACVR1B (S187 to I505 residues) expressed in bacterial expression system at 1 uM by Kinomescan method; procedure, shortened: as §3
[17] = biological target: SRSF protein kinase 3 (Homo sapiens) (UniProt Q9UPE1); assay: Inhibition of wild-type human partial length SRPK3 (P41 to P567 residues) expressed in bacterial expression system at 1 uM by Kinomescan method
Procedure, shortened: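 Single-concentration screen at 1 μM on the KINOMEscan panel (98 kinases), run by the platform provider. Results are given as percent of control: % Ctrl = [(test signal − positive control signal)/(negative control signal − positive control signal)] × 100. DMSO serves as negative control (100% Ctrl) and a control compound as positive control (0% Ctrl). Lower values mean stronger binding hits.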

[18] = biological target: Bone morphogenetic protein receptor type-2 (Homo sapiens) (UniProt Q13873); assay: Inhibition of wild-type human partial length BMPR2 (R179 to Q526 residues) expressed in mammalian expression system at 1 uM by Kinomescan method; procedure, shortened: as §1
Sequence of Bone morphogenetic protein receptor type-2 (Homo sapiens) (Q13873 whole entry, the tested form may be a part): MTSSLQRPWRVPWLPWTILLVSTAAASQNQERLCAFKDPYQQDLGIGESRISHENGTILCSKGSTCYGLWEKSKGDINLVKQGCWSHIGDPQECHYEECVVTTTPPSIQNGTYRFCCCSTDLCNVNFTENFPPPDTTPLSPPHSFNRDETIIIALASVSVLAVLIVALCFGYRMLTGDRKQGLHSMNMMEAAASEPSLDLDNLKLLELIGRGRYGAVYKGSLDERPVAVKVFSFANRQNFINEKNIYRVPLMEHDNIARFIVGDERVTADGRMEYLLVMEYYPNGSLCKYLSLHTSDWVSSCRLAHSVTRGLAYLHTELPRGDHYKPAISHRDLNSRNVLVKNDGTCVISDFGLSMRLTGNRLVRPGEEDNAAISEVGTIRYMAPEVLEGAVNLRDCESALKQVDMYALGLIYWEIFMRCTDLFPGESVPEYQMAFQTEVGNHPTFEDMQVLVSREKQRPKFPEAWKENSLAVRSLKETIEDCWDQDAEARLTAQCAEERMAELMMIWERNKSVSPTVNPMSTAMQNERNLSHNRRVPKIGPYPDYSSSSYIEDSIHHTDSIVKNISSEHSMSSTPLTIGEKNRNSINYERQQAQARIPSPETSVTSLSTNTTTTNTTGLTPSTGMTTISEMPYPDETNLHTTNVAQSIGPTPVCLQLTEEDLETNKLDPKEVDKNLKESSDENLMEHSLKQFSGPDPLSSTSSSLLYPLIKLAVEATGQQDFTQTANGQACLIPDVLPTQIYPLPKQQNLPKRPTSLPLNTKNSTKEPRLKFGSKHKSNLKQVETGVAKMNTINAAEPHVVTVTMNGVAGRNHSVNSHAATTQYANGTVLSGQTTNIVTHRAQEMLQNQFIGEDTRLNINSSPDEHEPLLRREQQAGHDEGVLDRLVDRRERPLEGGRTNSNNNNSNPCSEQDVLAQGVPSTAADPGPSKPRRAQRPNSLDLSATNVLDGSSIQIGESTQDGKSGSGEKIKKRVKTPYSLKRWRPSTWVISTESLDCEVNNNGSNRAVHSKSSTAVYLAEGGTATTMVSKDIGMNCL

Sequence of Serine/threonine-protein kinase DCLK1 (Homo sapiens) (O15075 whole entry, the tested form may be a part): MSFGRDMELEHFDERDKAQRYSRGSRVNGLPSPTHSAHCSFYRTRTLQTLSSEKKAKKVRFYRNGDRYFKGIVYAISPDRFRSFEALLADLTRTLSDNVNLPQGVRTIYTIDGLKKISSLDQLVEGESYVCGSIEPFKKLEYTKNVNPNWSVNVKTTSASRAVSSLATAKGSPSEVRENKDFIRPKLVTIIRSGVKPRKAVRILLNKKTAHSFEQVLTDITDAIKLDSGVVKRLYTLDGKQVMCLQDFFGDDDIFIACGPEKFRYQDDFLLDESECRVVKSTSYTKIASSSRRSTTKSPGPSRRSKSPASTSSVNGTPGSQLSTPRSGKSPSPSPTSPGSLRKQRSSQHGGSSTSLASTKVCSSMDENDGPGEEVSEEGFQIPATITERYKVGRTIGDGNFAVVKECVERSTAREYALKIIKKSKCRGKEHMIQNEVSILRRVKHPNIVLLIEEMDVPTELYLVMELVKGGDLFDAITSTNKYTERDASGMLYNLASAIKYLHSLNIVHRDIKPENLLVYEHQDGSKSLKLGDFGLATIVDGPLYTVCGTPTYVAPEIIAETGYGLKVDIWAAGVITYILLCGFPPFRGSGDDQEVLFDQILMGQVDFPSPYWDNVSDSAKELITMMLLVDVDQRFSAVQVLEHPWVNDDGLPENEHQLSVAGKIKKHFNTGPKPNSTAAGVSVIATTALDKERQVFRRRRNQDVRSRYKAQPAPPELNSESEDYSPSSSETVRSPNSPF
Sequence of Aurora kinase A (Homo sapiens) (O14965 whole entry, the tested form may be a part): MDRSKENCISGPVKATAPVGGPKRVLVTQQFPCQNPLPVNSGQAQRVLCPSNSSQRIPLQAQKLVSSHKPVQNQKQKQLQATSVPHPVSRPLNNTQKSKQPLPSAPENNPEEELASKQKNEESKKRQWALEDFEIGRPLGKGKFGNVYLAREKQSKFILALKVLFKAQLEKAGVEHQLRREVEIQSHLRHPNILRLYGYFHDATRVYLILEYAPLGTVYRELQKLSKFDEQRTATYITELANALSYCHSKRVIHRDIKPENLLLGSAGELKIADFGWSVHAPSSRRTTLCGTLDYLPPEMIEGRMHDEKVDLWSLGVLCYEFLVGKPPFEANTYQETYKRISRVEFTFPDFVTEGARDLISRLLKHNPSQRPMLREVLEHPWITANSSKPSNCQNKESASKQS
Sequence of Activin receptor type-1B (Homo sapiens) (P36896 whole entry, the tested form may be a part): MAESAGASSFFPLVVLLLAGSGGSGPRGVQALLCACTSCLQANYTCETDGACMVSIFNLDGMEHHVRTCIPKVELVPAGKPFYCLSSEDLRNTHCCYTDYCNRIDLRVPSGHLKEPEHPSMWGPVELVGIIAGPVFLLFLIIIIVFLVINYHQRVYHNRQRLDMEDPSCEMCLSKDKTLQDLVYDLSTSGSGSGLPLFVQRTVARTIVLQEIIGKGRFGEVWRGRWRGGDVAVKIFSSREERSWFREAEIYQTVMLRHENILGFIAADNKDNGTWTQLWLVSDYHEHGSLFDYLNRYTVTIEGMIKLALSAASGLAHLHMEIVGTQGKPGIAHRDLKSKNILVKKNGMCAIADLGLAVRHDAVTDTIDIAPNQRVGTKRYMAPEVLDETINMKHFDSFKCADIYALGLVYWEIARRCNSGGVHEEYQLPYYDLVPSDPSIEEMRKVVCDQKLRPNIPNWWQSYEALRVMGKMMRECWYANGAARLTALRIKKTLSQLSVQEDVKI
Sequence of Receptor-type tyrosine-protein kinase FLT3 (Homo sapiens) (P36888 whole entry, the tested form may be a part): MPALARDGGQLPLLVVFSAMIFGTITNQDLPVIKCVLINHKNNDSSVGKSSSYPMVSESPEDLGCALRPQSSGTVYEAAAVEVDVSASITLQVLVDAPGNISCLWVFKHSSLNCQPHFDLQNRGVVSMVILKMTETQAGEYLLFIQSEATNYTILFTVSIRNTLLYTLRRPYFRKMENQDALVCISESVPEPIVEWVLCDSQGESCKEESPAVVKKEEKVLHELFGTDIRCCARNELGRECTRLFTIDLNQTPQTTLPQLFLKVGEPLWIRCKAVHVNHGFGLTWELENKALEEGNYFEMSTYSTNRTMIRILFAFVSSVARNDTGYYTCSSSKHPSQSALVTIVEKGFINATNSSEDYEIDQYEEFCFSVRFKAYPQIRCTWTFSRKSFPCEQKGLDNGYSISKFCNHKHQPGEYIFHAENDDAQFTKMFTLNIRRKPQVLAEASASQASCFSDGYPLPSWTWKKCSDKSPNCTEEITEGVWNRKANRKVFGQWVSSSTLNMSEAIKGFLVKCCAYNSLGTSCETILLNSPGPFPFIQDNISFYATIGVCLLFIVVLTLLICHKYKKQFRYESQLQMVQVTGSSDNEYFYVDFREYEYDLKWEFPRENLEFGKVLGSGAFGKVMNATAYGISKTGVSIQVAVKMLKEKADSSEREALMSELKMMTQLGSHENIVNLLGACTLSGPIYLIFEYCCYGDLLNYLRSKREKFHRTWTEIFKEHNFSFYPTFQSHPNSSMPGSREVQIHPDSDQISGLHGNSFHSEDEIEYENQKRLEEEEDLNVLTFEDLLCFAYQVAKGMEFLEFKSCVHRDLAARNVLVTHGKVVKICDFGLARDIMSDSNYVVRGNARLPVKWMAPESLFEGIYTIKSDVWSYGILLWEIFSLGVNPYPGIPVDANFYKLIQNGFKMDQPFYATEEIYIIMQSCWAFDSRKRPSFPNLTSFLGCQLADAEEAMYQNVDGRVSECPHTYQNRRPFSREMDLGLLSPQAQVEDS
Sequence of Tyrosine-protein kinase BTK (Homo sapiens) (Q06187 whole entry, the tested form may be a part): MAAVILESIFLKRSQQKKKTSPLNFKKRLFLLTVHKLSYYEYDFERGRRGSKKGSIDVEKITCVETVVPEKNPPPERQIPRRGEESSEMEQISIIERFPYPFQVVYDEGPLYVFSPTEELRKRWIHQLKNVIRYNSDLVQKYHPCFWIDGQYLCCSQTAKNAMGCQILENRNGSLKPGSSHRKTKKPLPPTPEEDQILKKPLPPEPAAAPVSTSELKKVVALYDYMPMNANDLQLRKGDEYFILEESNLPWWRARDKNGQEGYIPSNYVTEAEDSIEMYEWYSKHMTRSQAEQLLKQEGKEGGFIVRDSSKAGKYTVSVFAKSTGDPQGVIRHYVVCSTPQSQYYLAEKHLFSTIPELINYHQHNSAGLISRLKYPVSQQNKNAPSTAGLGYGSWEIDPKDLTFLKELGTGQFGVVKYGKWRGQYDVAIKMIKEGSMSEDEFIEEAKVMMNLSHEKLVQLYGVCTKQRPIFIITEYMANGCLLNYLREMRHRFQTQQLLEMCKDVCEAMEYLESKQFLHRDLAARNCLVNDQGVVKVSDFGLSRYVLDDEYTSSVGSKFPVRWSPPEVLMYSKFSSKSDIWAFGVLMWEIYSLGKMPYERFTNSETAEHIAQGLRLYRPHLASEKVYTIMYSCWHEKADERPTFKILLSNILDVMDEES
Sequence of Dual specificity mitogen-activated protein kinase kinase 1 (Homo sapiens) (Q02750 whole entry, the tested form may be a part): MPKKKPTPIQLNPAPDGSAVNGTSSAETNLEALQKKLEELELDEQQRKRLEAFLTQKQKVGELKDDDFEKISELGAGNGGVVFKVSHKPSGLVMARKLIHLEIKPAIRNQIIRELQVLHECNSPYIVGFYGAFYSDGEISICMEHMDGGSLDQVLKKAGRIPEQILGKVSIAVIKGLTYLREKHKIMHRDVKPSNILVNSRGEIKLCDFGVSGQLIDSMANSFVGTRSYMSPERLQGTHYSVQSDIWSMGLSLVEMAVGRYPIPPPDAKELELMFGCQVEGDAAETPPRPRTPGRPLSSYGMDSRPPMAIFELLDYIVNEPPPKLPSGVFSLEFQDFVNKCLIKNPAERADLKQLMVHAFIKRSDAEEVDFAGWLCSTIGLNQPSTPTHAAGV

In the case of `O=C(Nc1ccc2[nH]nc(-c3ccc4[nH]ccc4c3)c2c1)c1c(Cl)cccc1Cl`, the inhibition [1] is reported as “inactive”, the inhibition [2] is reported as “inactive” and the Activity (Mus musculus [3]) is reported as “Active”. For the same molecule, the inhibition [4] was “inactive”, the inhibition [5] was “inactive” and the inhibition [6] was “inactive”. The Activity (Mus musculus [7]) was “Active”, the inhibition [8] was “inactive” and the inhibition [9] was “inactive”. For the same molecule, the Activity (Mus musculus [10]) was “Active”, the inhibition [11] was “inactive” and the inhibition (Toll-like receptor 4) was “Active”. The inhibition [12] was “inactive”, the inhibition [13] was “inactive” and the inhibition [14] was “inactive”. For the same molecule, the inhibition [15] was “inactive”, the Activity (Peritoneal macrophage) was “Non-Toxic” and the inhibition [16] was “inactive”. The inhibition [17] was “inactive” and the inhibition [18] was “inactive”.

— ChEMBL document CHEMBL4304739, “Discovery of 3-(Indol-5-yl)-indazole Derivatives as Novel Myeloid Differentiation Protein 2/Toll-like Receptor 4 Antagonists for Treatment of Acute Lung Injury” (J Med Chem, 2019)
